Laboratory results published in ChEMBL document CHEMBL4321796, “Proteolysis Targeting Chimeras for the Selective Degradation of Mcl-1/Bcl-2 Derived from Nonselective Target Binding Ligands” (J Med Chem, 2019).
Calls of active or inactive are those of the source. No cut-off for these calls is given here.

Legend:
[1] = target: Protein cereblon/E3 ubiquitin-protein ligase Mdm2 (Homo sapiens) (UniProt Q00987+Q96SW2); assay: Induction of CRBN-mediated MDM2 degradation in human HeLa cells at 10 uM incubated for 12 hrs by Western blot analysis; type: cell-based
[2] = target: Protein cereblon/Bcl-2-like protein 1 (Homo sapiens) (UniProt Q07817+Q96SW2); assay: Induction of CRBN-mediated Bcl-xl degradation in human HeLa cells at 10 uM incubated for 12 hrs by Western blot analysis; type: cell-based
[3] = target: Induced myeloid leukemia cell differentiation protein Mcl-1 (Homo sapiens, UniProt Q07820); assay: Inhibition of biotinylated Bim peptide (81 to 106 residues) binding to His-tagged human Mcl-1 expressed in Escherichia coli BL21 (DE3) cells preincubated for 1 hr followed by biotinylated Bim peptide addition measured after 2 hrs by ELISA
Method in brief: (§1)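 Inhibitor serially diluted (100–0.1 µM) from 10 mM DMSO stock, preincubated 1 h with 200 nM His-tagged protein in PBS (final DMSO 4%), then added 2 h to streptavidin plates holding biotin-Bim (plated at 0.09 mg/mL). Incubations at 4 °C. Detection with HRP anti-His, TMB 30 min, H2SO4 stop, A450. IC50 averaged from three independent experiments, with SD.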

[4] = target: Apoptosis regulator Bcl-2 (Homo sapiens, UniProt P10415); assay: Inhibition of biotinylated Bim peptide (81 to 106 residues) binding to His-tagged human Bcl-2 expressed in Escherichia coli BL21 (DE3) cells preincubated for 1 hr followed by biotinylated Bim peptide addition measured after 2 hrs by ELISA; method in brief: as §1
[5] = target: T1, Protein cereblon/Induced myeloid leukemia cell differentiation protein Mcl-1 (Homo sapiens, UniProt Q07820+Q96SW2); assay: Induction of CRBN-mediated Mcl-1 degradation in human HeLa cells assessed as relative abundance at 10 uM after 12 hrs by Western blot analysis (reference value: 1); type: cell-based
Target sequence in this assay (Q07820 whole entry, looked up): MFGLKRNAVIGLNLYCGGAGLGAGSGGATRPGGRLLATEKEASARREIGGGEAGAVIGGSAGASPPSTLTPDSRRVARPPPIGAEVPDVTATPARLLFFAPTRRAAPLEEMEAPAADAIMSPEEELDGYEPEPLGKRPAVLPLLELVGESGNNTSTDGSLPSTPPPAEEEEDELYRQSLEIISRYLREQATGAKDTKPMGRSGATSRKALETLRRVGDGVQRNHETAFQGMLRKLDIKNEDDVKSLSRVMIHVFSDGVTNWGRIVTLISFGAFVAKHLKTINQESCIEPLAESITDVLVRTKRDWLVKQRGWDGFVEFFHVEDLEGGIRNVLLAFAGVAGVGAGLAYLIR
Target sequence in this assay (Q96SW2 whole entry, looked up): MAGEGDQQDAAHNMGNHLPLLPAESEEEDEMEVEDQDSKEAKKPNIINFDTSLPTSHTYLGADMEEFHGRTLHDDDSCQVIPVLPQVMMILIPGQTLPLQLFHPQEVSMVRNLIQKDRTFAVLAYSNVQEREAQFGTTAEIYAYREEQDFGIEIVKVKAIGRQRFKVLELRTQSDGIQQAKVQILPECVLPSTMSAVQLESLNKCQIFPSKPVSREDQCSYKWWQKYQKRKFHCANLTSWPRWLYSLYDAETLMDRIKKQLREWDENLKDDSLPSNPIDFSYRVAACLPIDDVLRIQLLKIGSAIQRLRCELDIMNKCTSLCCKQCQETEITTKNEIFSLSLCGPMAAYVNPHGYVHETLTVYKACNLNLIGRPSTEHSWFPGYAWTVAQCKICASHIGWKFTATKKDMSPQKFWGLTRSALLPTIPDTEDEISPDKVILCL

[6] = target: T1, Protein cereblon/Induced myeloid leukemia cell differentiation protein Mcl-1; assay: Induction of CRBN-mediated Mcl-1 degradation in human HeLa cells assessed as relative abundance at 1 uM after 12 hrs by Western blot analysis (reference value: 1); type: cell-based
Target sequence in this assay (Q07820 whole entry, looked up): as the sequence (Q07820 whole entry, looked up) above
Target sequence in this assay (Q96SW2 whole entry, looked up): as the sequence (Q96SW2 whole entry, looked up) above

[7] = target: T2, Protein cereblon/Apoptosis regulator Bcl-2 (Homo sapiens, UniProt P10415+Q96SW2); assay: Induction of CRBN-mediated Bcl-2 degradation in human HeLa cells assessed as relative abundance at 10 uM after 12 hrs by Western blot analysis (reference value: 1); type: cell-based
Target sequence in this assay (P10415 whole entry, looked up): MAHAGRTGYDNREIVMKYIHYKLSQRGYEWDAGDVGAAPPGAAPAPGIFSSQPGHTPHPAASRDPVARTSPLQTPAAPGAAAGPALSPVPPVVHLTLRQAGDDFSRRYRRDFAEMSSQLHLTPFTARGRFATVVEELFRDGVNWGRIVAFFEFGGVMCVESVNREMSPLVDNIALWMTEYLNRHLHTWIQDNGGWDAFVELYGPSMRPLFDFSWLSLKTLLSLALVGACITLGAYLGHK
Target sequence in this assay (Q96SW2 whole entry, looked up): as the sequence (Q96SW2 whole entry, looked up) above

[8] = target: T2, Protein cereblon/Apoptosis regulator Bcl-2; assay: Induction of CRBN-mediated Bcl-2 degradation in human HeLa cells assessed as relative abundance at 1 uM after 12 hrs by Western blot analysis (reference value: 1); type: cell-based
Target sequence in this assay (P10415 whole entry, looked up): as the sequence (P10415 whole entry, looked up) above
Target sequence in this assay (Q96SW2 whole entry, looked up): as the sequence (Q96SW2 whole entry, looked up) above

[9] = target: T2, Protein cereblon/Apoptosis regulator Bcl-2; assay: Induction of CRBN-mediated Bcl-2 degradation in human HeLa cells after 12 hrs by Western blot analysis; type: cell-based
Target sequence in this assay (P10415 whole entry, looked up): as the sequence (P10415 whole entry, looked up) above
Target sequence in this assay (Q96SW2 whole entry, looked up): as the sequence (Q96SW2 whole entry, looked up) above

[10] = target: T2, Protein cereblon/Apoptosis regulator Bcl-2; assay: Induction of CRBN-mediated Bcl-2 degradation in human HeLa cells assessed as reduction in Bcl-2 level at 1 uM after 12 hrs by Western blot analysis relative to control; type: cell-based; set-up: scale not given: the % may be the effect or the level left
Target sequence in this assay (P10415 whole entry, looked up): as the sequence (P10415 whole entry, looked up) above
Target sequence in this assay (Q96SW2 whole entry, looked up): as the sequence (Q96SW2 whole entry, looked up) above

[11] = target: T2, Protein cereblon/Apoptosis regulator Bcl-2; assay: Induction of CRBN-mediated Bcl-2 degradation in human HeLa cells assessed as reduction in Bcl-2 level at 10 uM after 12 hrs by Western blot analysis relative to control; type: cell-based; set-up: scale not given: the % may be the effect or the level left
Target sequence in this assay (P10415 whole entry, looked up): as the sequence (P10415 whole entry, looked up) above
Target sequence in this assay (Q96SW2 whole entry, looked up): as the sequence (Q96SW2 whole entry, looked up) above

[12] = target: T2, Protein cereblon/Apoptosis regulator Bcl-2; assay: Induction of CRBN-mediated Bcl-2 degradation in human HeLa cells assessed as relative abundance at 3 uM after 12 hrs by Western blot analysis (reference value: 1); type: cell-based
Target sequence in this assay (P10415 whole entry, looked up): as the sequence (P10415 whole entry, looked up) above
Target sequence in this assay (Q96SW2 whole entry, looked up): as the sequence (Q96SW2 whole entry, looked up) above

[13] = target: T2, Protein cereblon/Apoptosis regulator Bcl-2; assay: Induction of CRBN-mediated Bcl-2 degradation in human HeLa cells assessed as relative abundance at 0.3 uM after 12 hrs by Western blot analysis (reference value: 1); type: cell-based
[14] = target: T1, Protein cereblon/Induced myeloid leukemia cell differentiation protein Mcl-1; assay: Induction of CRBN-mediated Mcl-1 degradation in human HeLa cells assessed as relative abundance at 0.1 uM after 12 hrs by Western blot analysis (reference value: 1); type: cell-based
Target sequence in this assay (Q07820 whole entry, looked up): as the sequence (Q07820 whole entry, looked up) above
Target sequence in this assay (Q96SW2 whole entry, looked up): as the sequence (Q96SW2 whole entry, looked up) above

[15] = target: T2, Protein cereblon/Apoptosis regulator Bcl-2; assay: Induction of CRBN-mediated Bcl-2 degradation in human HeLa cells assessed as relative abundance at 0.1 uM after 12 hrs by Western blot analysis (reference value: 1); type: cell-based
[16] = target: T1, Protein cereblon/Induced myeloid leukemia cell differentiation protein Mcl-1; assay: Induction of CRBN-mediated Mcl-1 degradation in human HeLa cells assessed as relative abundance at 0.3 uM after 12 hrs by Western blot analysis (reference value: 1); type: cell-based
Target sequence in this assay (Q07820 whole entry, looked up): as the sequence (Q07820 whole entry, looked up) above
Target sequence in this assay (Q96SW2 whole entry, looked up): as the sequence (Q96SW2 whole entry, looked up) above

[17] = target: T1, Protein cereblon/Induced myeloid leukemia cell differentiation protein Mcl-1; assay: Induction of CRBN-mediated Mcl-1 degradation in human HeLa cells assessed as relative abundance at 3 uM after 12 hrs by Western blot analysis (reference value: 1); type: cell-based
Target sequence in this assay (Q07820 whole entry, looked up): as the sequence (Q07820 whole entry, looked up) above
Target sequence in this assay (Q96SW2 whole entry, looked up): as the sequence (Q96SW2 whole entry, looked up) above

[18] = target: T1, Protein cereblon/Induced myeloid leukemia cell differentiation protein Mcl-1; assay: Induction of CRBN-mediated Mcl-1 degradation in human HeLa cells assessed as relative abundance at 10 uM measured at 2 hrs by Western blot analysis (reference value: 1); type: cell-based
Method in brief: (§2)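 HeLa cells in DMEM with 10% FBS, exposed to 10 µM compound over a 0–24 h time course. Mcl-1 and Bcl-2 detected by immunoblot (NP-40 lysis, BCA-equalized SDS-PAGE, PVDF, ECL) and quantified relative to DMSO control; mean ± s.d., n=3 independent samples.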
Target sequence in this assay (Q07820 whole entry, looked up): as the sequence (Q07820 whole entry, looked up) above
Target sequence in this assay (Q96SW2 whole entry, looked up): as the sequence (Q96SW2 whole entry, looked up) above

[19] = target: T2, Protein cereblon/Apoptosis regulator Bcl-2; assay: Induction of CRBN-mediated Bcl-2 degradation in human HeLa cells at 10 uM by Western blot analysis; type: cell-based; details: TDE = time-dependent effect
[20] = target: T1, Protein cereblon/Induced myeloid leukemia cell differentiation protein Mcl-1; assay: Induction of CRBN-mediated Mcl-1 degradation in human HeLa cells assessed as relative abundance at 10 uM measured at 4 hrs by Western blot analysis (reference value: 1); type: cell-based; method in brief: as §2
[21] = target: T1, Protein cereblon/Induced myeloid leukemia cell differentiation protein Mcl-1; assay: Induction of CRBN-mediated Mcl-1 degradation in human HeLa cells assessed as relative abundance at 10 uM measured at 8 hrs by Western blot analysis (reference value: 1); type: cell-based; method in brief: as §2
[22] = target: T2, Protein cereblon/Apoptosis regulator Bcl-2; assay: Induction of CRBN-mediated Bcl-2 degradation in human HeLa cells assessed as relative abundance at 10 uM measured at 20 hrs by Western blot analysis (reference value: 1); type: cell-based; method in brief: as §2
[23] = target: T1, Protein cereblon/Induced myeloid leukemia cell differentiation protein Mcl-1; assay: Induction of CRBN-mediated Mcl-1 degradation in human HeLa cells assessed as relative abundance at 10 uM measured at 16 hrs by Western blot analysis (reference value: 1); type: cell-based; method in brief: as §2
[24] = target: T1, Protein cereblon/Induced myeloid leukemia cell differentiation protein Mcl-1; assay: Induction of CRBN-mediated Mcl-1 degradation in human HeLa cells assessed as relative abundance at 10 uM measured at 20 hrs by Western blot analysis (reference value: 1); type: cell-based; method in brief: as §2
[25] = target: T1, Protein cereblon/Induced myeloid leukemia cell differentiation protein Mcl-1; assay: Induction of CRBN-mediated Mcl-1 degradation in human HeLa cells assessed as relative abundance at 10 uM measured at 24 hrs by Western blot analysis (reference value: 1); type: cell-based; method in brief: as §2
[26] = target: T2, Protein cereblon/Apoptosis regulator Bcl-2; assay: Induction of CRBN-mediated Bcl-2 degradation in human HeLa cells assessed as relative abundance at 10 uM measured at 2 hrs by Western blot analysis (reference value: 1); type: cell-based; method in brief: as §2
[27] = target: T2, Protein cereblon/Apoptosis regulator Bcl-2; assay: Induction of CRBN-mediated Bcl-2 degradation in human HeLa cells assessed as relative abundance at 10 uM measured at 4 hrs by Western blot analysis (reference value: 1); type: cell-based; method in brief: as §2
[28] = target: T2, Protein cereblon/Apoptosis regulator Bcl-2; assay: Induction of CRBN-mediated Bcl-2 degradation in human HeLa cells assessed as relative abundance at 10 uM measured at 8 hrs by Western blot analysis (reference value: 1); type: cell-based; method in brief: as §2
[29] = target: T2, Protein cereblon/Apoptosis regulator Bcl-2; assay: Induction of CRBN-mediated Bcl-2 degradation in human HeLa cells assessed as relative abundance at 10 uM measured at 16 hrs by Western blot analysis (reference value: 1); type: cell-based; method in brief: as §2
[30] = target: T2, Protein cereblon/Apoptosis regulator Bcl-2; assay: Induction of CRBN-mediated Bcl-2 degradation in human HeLa cells assessed as relative abundance at 10 uM measured at 24 hrs by Western blot analysis (reference value: 1); type: cell-based; method in brief: as §2
[31] = target: T2, Protein cereblon/Apoptosis regulator Bcl-2; assay: Induction of CRBN-mediated Bcl-2 degradation in human HeLa cells measured at 12 hrs by Western blot analysis; type: cell-based
Target sequence in this assay (P10415 whole entry): as the sequence (P10415 whole entry, looked up) above
Target sequence in this assay (Q96SW2 whole entry): as the sequence (Q96SW2 whole entry, looked up) above

[32] = system: HeLa; assay: Induction of CRBN-mediated tubulin degradation in human HeLa cells at 10 uM incubated for 12 hrs by Western blot analysis; type: cell-based
Method in brief: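 HeLa cells (DMEM, 10% FBS, 37 °C, 5% CO2) treated 12 h with compound (10 µM, or 0–10 µM gradient; time course 0–24 h at 10 µM). Lysis in NP-40 buffer with protease inhibitors, equal protein loaded for SDS-PAGE and immunoblotting. Bands quantified relative to DMSO control. n=3 independent samples.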

[33] = target: T2, Protein cereblon/Apoptosis regulator Bcl-2; assay: Induction of CRBN-mediated Bcl-2 degradation in human HeLa cells at 10 uM pretreated with proteasome inhibitor MG-132 followed by compound addition by Western blot analysis; type: cell-based
[34] = target: T2, Protein cereblon/Apoptosis regulator Bcl-2; assay: Induction of CRBN-mediated Bcl-2 degradation in human HeLa cells at 10 uM pretreated with Bcl-2 inhibitor Nap-1 followed by compound addition by Western blot analysis; type: cell-based
[35] = target: T2, Protein cereblon/Apoptosis regulator Bcl-2; assay: Induction of CRBN-mediated Bcl-2 degradation in human HeLa cells at 10 uM pretreated with CRBN inhibitor pomalidomide followed by compound addition by Western blot analysis; type: cell-based
[36] = target: T2, Protein cereblon/Apoptosis regulator Bcl-2; assay: Protac activity at CRBN/Bcl-2 in human HeLa cell lysates assessed as ternary complex formation by Western blot analysis based pull-down assay; type: subcellular; details: Lysate
Method in brief: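 HeLa lysate (25×10^6 cells, 1% Triton X-100 IP buffer), 1 mg total protein, incubated overnight with 1 µg CRBN antibody across a compound concentration gradient. Capture on protein A+G agarose, three Triton washes, boiled in loading buffer. Mcl-1, Bcl-2 and CRBN detected by immunoblotting. n=3 independent samples.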

[37] = target: T1, Protein cereblon/Induced myeloid leukemia cell differentiation protein Mcl-1; assay: Induction of CRBN-mediated Mcl-1 degradation in human HeLa cells at 10 uM measured at 24 hrs by Western blot analysis relative to control; type: cell-based; method in brief: as §2
[38] = target: T1, Protein cereblon/Induced myeloid leukemia cell differentiation protein Mcl-1; assay: Induction of CRBN-mediated Mcl-1 degradation in human HeLa cells assessed as Mcl-1 removal activity measured at 12 hrs by Western blot analysis; type: cell-based
Target sequence in this assay (Q07820 whole entry): as the sequence (Q07820 whole entry, looked up) above
Target sequence in this assay (Q96SW2 whole entry): as the sequence (Q96SW2 whole entry, looked up) above

[39] = target: T1, Protein cereblon/Induced myeloid leukemia cell differentiation protein Mcl-1; assay: Induction of CRBN-mediated Mcl-1 degradation in human K562 cells incubated for 12 hrs by Western blot analysis; type: cell-based
Method in brief: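 K562 cells kept in RPMI1640 with 10% FBS at 37 °C, 5% CO2. After compound treatment, cells lysed in NP-40 buffer with protease inhibitors. Equal protein run on SDS-PAGE, then immunoblotted; protein levels quantified from the blots.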

Chain of Apoptosis regulator Bcl-2 (P10415 whole entry, the tested form may be a part): as the sequence (P10415 whole entry, looked up) above
Chain of Protein cereblon/Bcl-2-like protein 1 (Homo sapiens) (Q07817 whole entry, looked up, the tested form may be a part): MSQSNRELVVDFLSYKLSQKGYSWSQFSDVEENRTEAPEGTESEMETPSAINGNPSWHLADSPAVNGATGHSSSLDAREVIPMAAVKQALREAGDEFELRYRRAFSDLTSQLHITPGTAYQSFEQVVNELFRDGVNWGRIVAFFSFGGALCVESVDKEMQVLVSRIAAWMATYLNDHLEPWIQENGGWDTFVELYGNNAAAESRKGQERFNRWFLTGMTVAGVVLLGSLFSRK
Chain of Protein cereblon/Bcl-2-like protein 1 (Homo sapiens) (Q96SW2 whole entry, looked up, the tested form may be a part): as the sequence (Q96SW2 whole entry, looked up) above
Chain of Protein cereblon/E3 ubiquitin-protein ligase Mdm2 (Homo sapiens) (Q00987 whole entry, looked up): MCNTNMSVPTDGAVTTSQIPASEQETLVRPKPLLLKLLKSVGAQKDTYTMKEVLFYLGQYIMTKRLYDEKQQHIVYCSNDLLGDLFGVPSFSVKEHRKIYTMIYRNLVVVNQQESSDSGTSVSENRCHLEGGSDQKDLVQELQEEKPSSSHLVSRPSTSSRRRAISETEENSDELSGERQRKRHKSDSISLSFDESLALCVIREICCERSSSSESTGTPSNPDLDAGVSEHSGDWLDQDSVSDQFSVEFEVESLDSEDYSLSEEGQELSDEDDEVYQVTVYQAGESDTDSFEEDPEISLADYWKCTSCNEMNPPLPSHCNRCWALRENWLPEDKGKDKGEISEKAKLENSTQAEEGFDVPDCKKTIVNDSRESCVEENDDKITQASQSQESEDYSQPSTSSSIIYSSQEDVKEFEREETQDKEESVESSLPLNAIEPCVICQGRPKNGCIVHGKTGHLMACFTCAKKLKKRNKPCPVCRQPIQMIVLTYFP
Chain of Protein cereblon/E3 ubiquitin-protein ligase Mdm2 (Homo sapiens) (Q96SW2 whole entry, looked up): as the sequence (Q96SW2 whole entry, looked up) above
Chain of Induced myeloid leukemia cell differentiation protein Mcl-1 (Q07820 whole entry, the tested form may be a part): as the sequence (Q07820 whole entry, looked up) above

Row | SMILES | fold change (FC) [5] | fold change (FC) [6] | fold change (FC) [7] | fold change (FC) [8] | fold change (FC) [12] | fold change (FC) [13] | fold change (FC) [14] | fold change (FC) [15] | fold change (FC) [16] | fold change (FC) [17] | fold change (FC) [18] | fold change (FC) [20] | fold change (FC) [21] | fold change (FC) [22] | fold change (FC) [23] | fold change (FC) [24] | fold change (FC) [25] | fold change (FC) [26] | fold change (FC) [27] | fold change (FC) [28] | further results
1 | O=C(CCCCC(=O)NCCN1C(=O)c2cccc3c(Sc4ccc(Br)cc4)ccc(c23)C1=O)NCCOCCOCCNc1cccc2c1C(=O)N(C1CCC(=O)NC1=O)C2=O (stereo unspecified) | 0.9 to 1 | 1 | 0.1 | 0.9 | 0.5 | 0.9 | 1 | 1 | 1 | 1.2 | 1.1 | 1 | 1 | 1 | 1.1 | 1 | 0.8 | 0.8 | 0.6 | 0.3 | Activity [1]: inactive; Activity [2]: inactive; IC50 [3]: 11.8 µM; IC50 [4]: 4.94 µM; Activity [9]: Dose-dependent effect; Activity [10]: 10%; Activity [11]: 90%; Activity [19]: Tde; fold change (FC) [29]: 0.7; fold change (FC) [30]: 1; DC50 [31]: 3 µM; Activity [32]: inactive; Activity [33]: inactive; Activity [34]: inactive; Activity [35]: inactive; Activity [36]: Dose-dependent effect
2 | N#CC1=C(NCCC(=O)O)c2ccc(Sc3ccc(Br)cc3)c3cccc(c23)C1=O | 0.6 | 1.1 | 1.1 | 1.3 | 1 | 1.3 | 1 | 1.2 | 1.1 | 0.8 | 1 | 1 | 0.9 | 1.1 | 0.5 | 0.3 | 0.2 | 1.1 | 1.2 | 1.3 | fold change (FC) [29]: 1; fold change (FC) [30]: 1.1; Activity [37]: 80%; DC50 [38]: 3.6 µM; Activity [39]: Active
